Measured values reported in ChEMBL document CHEMBL2146414, “Lignan derivatives from Krameria lappacea roots inhibit acute inflammation in vivo and pro-inflammatory mediators in vitro” (J Nat Prod, 2011).
Calls of active or inactive are those of the source. The rule behind the calls is not given here.

Tests used:
[1] = biological target: T1, Glucocorticoid receptor (Homo sapiens) (UniProt P04150); experiment: Activation of GR transfected in HEK293 cells at 10 uM after 18 hrs by firefly luciferase reporter gene-based luminescence assay; type: cell-based
T1 sequence (whole entry): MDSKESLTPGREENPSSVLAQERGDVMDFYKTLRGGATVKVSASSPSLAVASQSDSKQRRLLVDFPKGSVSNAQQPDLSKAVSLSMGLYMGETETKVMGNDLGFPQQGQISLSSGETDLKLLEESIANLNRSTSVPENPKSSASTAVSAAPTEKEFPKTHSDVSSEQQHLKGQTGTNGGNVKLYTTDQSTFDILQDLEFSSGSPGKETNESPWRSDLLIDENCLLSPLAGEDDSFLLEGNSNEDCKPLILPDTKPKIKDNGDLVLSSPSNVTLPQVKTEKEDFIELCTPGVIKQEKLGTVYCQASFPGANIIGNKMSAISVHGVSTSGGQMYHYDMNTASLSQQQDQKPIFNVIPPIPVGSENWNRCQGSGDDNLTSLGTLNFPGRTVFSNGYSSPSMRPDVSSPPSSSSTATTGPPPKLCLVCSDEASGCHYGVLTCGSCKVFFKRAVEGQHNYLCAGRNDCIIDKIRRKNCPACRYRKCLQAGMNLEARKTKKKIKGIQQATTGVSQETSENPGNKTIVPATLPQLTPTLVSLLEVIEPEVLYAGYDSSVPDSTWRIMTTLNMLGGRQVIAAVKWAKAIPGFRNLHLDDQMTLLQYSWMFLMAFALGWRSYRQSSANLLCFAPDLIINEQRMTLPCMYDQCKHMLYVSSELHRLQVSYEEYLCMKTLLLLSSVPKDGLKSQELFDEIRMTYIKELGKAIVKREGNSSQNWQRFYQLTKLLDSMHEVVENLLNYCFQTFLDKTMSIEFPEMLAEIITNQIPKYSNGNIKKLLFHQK

[2] = biological target: T2, Peroxisome proliferator-activated receptor alpha (Homo sapiens) (UniProt Q07869); experiment: Activation of PPARalpha transfected in HEK293 cells at 10 uM after 18 hrs by firefly luciferase reporter gene-based luminescence assay; type: cell-based
T2 sequence (whole entry): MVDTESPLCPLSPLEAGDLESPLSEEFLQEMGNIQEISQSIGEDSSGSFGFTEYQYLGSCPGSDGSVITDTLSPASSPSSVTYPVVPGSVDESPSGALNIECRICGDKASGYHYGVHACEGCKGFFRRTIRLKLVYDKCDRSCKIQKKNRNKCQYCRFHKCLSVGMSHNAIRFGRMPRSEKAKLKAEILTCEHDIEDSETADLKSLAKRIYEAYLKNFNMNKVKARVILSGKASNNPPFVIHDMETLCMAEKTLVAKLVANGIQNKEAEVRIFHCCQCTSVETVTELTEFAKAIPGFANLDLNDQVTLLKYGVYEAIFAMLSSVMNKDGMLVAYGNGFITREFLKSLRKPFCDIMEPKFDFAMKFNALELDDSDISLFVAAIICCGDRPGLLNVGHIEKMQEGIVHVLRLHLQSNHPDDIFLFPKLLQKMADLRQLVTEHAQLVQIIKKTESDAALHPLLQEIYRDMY

Mus musculus = experiment: Antiinflammatory activity in CD1 mouse ear dermatitis model assessed as inhibition of Croton oil-induced ear edema administered topically per cm'2 of ear measured after induction of dermatitis relative to untreated control; type: functional
[3] = biological target: T3, Prostaglandin G/H synthase 2 (Ovis aries, UniProt P79208); experiment: Inhibition of sheep placental COX2 assessed as PGE2 production by enzyme immunoassay
T3 sequence (P79208 whole entry): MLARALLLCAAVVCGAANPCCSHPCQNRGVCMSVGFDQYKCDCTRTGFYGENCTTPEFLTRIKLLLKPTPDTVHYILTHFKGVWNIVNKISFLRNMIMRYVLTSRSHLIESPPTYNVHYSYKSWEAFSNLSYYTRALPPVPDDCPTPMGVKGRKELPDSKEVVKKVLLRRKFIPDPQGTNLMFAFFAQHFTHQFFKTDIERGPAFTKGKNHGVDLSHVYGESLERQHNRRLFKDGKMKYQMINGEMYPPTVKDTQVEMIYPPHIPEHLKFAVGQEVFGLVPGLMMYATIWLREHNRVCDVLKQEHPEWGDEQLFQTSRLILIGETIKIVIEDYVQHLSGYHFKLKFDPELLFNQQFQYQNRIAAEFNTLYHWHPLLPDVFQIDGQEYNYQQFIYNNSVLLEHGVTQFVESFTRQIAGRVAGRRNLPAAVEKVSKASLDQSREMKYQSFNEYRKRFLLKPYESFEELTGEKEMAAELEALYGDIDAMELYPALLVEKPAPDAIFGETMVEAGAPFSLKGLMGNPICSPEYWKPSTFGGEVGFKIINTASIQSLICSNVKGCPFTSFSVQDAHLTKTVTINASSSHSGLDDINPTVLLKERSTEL

[4] = biological target: T4, Polyunsaturated fatty acid 5-lipoxygenase (Homo sapiens, UniProt P09917); experiment: Inhibition of 5-lipoxygenase in human neutrophils assessed as inhibition of LTB4 production
T4 sequence (P09917 whole entry): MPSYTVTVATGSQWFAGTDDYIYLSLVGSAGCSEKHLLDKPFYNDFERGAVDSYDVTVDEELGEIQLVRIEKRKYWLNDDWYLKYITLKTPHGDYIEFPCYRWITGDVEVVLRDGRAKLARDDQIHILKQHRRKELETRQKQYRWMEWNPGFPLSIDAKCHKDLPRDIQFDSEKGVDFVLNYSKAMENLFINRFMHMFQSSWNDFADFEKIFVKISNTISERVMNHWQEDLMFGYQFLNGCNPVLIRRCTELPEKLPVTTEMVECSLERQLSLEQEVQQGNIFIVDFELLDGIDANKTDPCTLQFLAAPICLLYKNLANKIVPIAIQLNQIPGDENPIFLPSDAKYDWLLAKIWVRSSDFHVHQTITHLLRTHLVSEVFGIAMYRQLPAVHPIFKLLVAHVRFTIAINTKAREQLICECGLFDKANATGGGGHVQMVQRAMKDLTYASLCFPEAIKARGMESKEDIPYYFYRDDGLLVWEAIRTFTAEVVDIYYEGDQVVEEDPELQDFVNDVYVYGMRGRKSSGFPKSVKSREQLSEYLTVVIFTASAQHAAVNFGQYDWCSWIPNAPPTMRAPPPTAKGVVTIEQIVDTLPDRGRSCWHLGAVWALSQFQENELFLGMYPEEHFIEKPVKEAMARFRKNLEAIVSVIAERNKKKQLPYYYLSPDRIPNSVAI
How it was run: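 Stimulated human neutrophilic granulocytes; 5-LO-mediated LTB4 formation measured; samples dissolved in ethanol. IC50 from at least three concentrations, duplicates, at least three independent experiments, by nonlinear regression.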

Prostaglandin E synthase = biological target: T5, Prostaglandin E synthase (Homo sapiens, UniProt O14684); experiment: Inhibition of mPGES1 in IL-1beta treated human A549 cell microsomal membrane assessed as inhibition of PGE2 formation incubated for 15 mins before addition of PGH2 by RP-HPLC method; type: microsomes, Microsome
T5 sequence (O14684 whole entry): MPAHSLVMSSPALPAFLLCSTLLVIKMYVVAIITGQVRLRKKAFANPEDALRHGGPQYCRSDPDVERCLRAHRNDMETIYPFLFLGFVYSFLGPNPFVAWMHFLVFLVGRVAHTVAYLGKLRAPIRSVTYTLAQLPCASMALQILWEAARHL

Compound | Activity [1] | Activity [2] | ID50 (Mus musculus) [umol/cm2] | IC50 [3] [µM] | IC50 [4] [µM] | IC50 (Prostaglandin E synthase) [µM]
C/C=C/c1ccc2oc(-c3ccc(OC)cc3O)cc2c1 [RATANIAPHENOL I] | inactive | inactive | 0.57 | > 50 | > 50 | 13
C/C=C/c1ccc2oc(-c3ccc(O)cc3OC)cc2c1 [RATANIAPHENOL III] | inactive | inactive | 0.48 | 7.6 | > 50 | 13.5
C/C=C/c1ccc2c(c1)[C@H](CO)[C@@H](c1ccc(O)cc1)O2 | inactive | inactive | 0.42 | > 50 | > 50 | 39.5
C/C=C/c1ccc2oc(-c3ccc(O)cc3O)cc2c1 | inactive | inactive | 0.6 | 7.1 | > 50 | 7.4
C/C=C/c1ccc2oc(-c3ccc(O)cc3)cc2c1 | inactive | inactive | 0.44 | 2 | > 50 | 5.3
COc1cc(O)ccc1-c1cc2cc(CCCO)ccc2o1 | inactive | inactive | 0.45 | > 50 | 41.4 | > 50
C[C@@H]1[C@H](C)[C@@H](c2ccc(O)cc2)O[C@H]1c1ccc(O)cc1 | inactive | inactive | 0.36 | > 50 | > 50 | > 50
C[C@@H]1[C@H](C)[C@@H](c2ccc(O)cc2)O[C@@H]1c1ccc(O)cc1 | inactive | inactive | 0.46 | > 50 | > 50 | > 50
C/C=C/c1ccc2oc(-c3ccc(O)cc3)c(C)c2c1 [RATANIAPHENOL II] | inactive | inactive | 0.4 | 1.7 | > 50 | 11
C/C=C/c1ccc2c(c1)[C@@H](C)[C@H](c1ccc(O)cc1)O2 | inactive | inactive |  | > 50 | 18.4 | 19.5
COc1ccc(-c2cc3cc(CCCO)ccc3o2)c(O)c1 | inactive | inactive | 0.36 | > 50 | 27.2 | 42
